Assay outcomes (PubChem)
HNF4A DNA FP – change in binding of human HNF4A to DNA, primary screen, biochemical, fluorescence polarization, FITC-DNA; activity change, % at 10 µM; 1 h; Hepatocyte nuclear factor 4-alpha (Homo sapiens), P41235; 0.3% of 360,000 active; AID 1224865, 2016; in the data active = activity change above about 30%, passing the limit was not always enough
Target sequence (P41235 whole entry, looked up): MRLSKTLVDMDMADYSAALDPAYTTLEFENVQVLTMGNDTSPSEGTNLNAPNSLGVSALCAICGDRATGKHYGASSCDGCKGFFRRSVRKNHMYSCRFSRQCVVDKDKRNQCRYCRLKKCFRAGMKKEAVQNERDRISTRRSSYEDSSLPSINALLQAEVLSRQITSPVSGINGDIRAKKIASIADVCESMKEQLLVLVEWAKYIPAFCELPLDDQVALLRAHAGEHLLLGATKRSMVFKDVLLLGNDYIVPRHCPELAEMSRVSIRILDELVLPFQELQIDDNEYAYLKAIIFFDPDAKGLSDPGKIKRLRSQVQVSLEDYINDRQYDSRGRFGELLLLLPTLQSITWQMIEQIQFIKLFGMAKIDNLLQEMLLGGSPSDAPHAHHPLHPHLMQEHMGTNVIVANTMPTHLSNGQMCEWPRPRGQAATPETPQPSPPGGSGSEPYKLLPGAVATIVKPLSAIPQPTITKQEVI
TbMetRS inhib – T. brucei MetRS inhibitors, primary screen, biochemical, luminescence; methionyl-tRNA synthetase (Trypanosoma brucei brucei); purified T. brucei MetRS, ATP depletion, Kinase-Glo luminescence; inhibition, % at 11.9 µM; 0.4% of 360,000 active;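 active = inhibition above a per-plate cutoff of the control wells' mean inhibition plus 3 SD, cut at about 5.5% in these data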
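Dosing: 11.9 µM compound single dose, 0.9% DMSO; Assay system: purified T. brucei MetRS enzyme; Measured by: Kinase-Glo luciferase luminescence reporting remaining unconsumed ATP; Schedule: 15 min plus 2 h at 25 °C.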
CSN deneddyl inh – inhibitors of CSN-mediated cullin deneddylation, primary screen, biochemical, fluorescence polarization, uHTS | inhibition, % at 12.5 µM | 0.38% of 360,000 active | AID 651999, 2013 | Purified CSN, SCF-Nedd8-OG deneddylation | COP9 signalosome complex subunit 5 (Homo sapiens), Q92905;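 active = pattern-corrected inhibition above about 35%, with an unprinted fluorescence ratio check between 0.5 and 1.5, limit read from the data, passing the limit was not always enough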
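Assay system: Purified human Csn5 enzyme expressed in HEK293T cells | Amount: Enzyme 0.24 nM | Measured by: Fluorescence polarization readout | Medium: Tris/NaCl/DTT buffer, pH 7.5 | Compound dosing: One concentration, 12.5 µM, 0.25% DMSO | Times: 90 min incubation of compound, enzyme and substrate at room temperature | Control set: no-enzyme wells high, enzyme-with-substrate wells low | Read-out: % inhibition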
TPT1 inh – Candida albicans TPT1 enzyme inhibitors, primary screen, biochemical, fluorescence polarization; 0.81% of 300,000 active; inhibition, % at 5 µM; tRNA 2'-phosphotransferase TPT1 (Candida albicans SC5314); AID 1962, 2009; recombinant caTPT1, FP RNA substrate dephosphorylation;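 active = inhibition above the mean of all tested compounds plus 3 SD, set per screening campaign, cut at about 24% in these data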
IDE inh – human IDE inhibitors in live cells, primary screen, fluorescence polarization, HEK cells, FAbetaB substrate; Insulin-degrading enzyme (Homo sapiens), P14735; FAbetaB cleavage; inhibition, % at 5.59 µM; 0.41% of 320,000 active; AID 434962, 2010;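 active = percent inhibition above the average of all tested compounds plus 3 SD, set per screening campaign, cut at about 16% in these data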;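 also: IDE supplied by intact live HEK cells; FP after avidin binding of uncleaved biotin substrate so inhibition keeps polarization high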
IDE act – human IDE activators in live cells, primary screen, fluorescence polarization, HEK cells, FAbeta-B substrate | FAbeta-B cleavage; 0% vehicle, 100% cell-free pure enzyme wells | activation, % at 5.96 µM | Insulin-degrading enzyme (Homo sapiens), P14735 | 0.073% of 340,000 active | AID 493087, 2011;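 active = activation above the mean of all tested compounds plus 3 SD, set per screening campaign, cut at about 17% in these data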
IDE inh confirm – human IDE inhibitors in live cells, confirmation, fluorescence polarization, HEK cells, FAbetaB substrate. 51% of 1,200 active. shares compounds with IDE inh. FAbetaB cleavage. inhibition, % at 5.59 µM;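 active = mean inhibition across triplicate wells above the cutoff set by the earlier primary insulin-degrading enzyme screen, cut at about 16% in these data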
HEK cytotox – cytotoxicity in HEK cells, cytotoxicity control for IDE inhibitor project, cell-based, luminescence. shares compounds with IDE inh. HEK293 cytotoxicity, ATP luminescence. inhibition, % at 5.59 µM. 28% of 1,200 active. AID 449730, 2010; in the data active = inhibition above about 22%
IDE FP artifact – fluorescent or optically active artefacts, dose response, artefact control for IDE inhibitor project, biochemical, fluorescence polarization; shares compounds with IDE inh; FP counterscreen for fluorescent artifacts, IDE probe project; IC50, µM; 30 tested, under 10 active; call rule not given here
Numbers stand for hits; 0 = inactive; - = not tested or not shown. Sampled rows, rich in hits. Any-hit rate of the full collection: about 1.7%.

SMILES	HNF4A DNA FP	TbMetRS inhib	CSN deneddyl inh	TPT1 inh	IDE inh	IDE act	IDE inh confirm	HEK cytotox	others
COc1cc(/C=C2\SC(=S)N(CC(=O)O)C2=O)ccc1OC(=O)c1ccco1	0	0	0	0	24	0	107	0
CCc1sc(C(=O)Nc2nc(-c3ccccn3)cs2)cc1C	0	0	0	-	19	0	0	50
O=C(Nc1ccc(S(=O)(=O)Nc2ncccn2)cc1)c1nn(Cc2ccccc2)c(=O)c2ccccc12	0	0	0	0	0	0	-	-
O=C(C(Br)=Cc1ccccc1)c1ccccc1	0	0	0	-	-	0	-	-
C[C@H](CO)N1C[C@H](C)[C@@H](CN(C)Cc2ccc(Oc3ccccc3)cc2)Oc2c(NC(=O)c3ccncc3)cccc2C1=O	0	0	0	-	24	0	0	24
CCNc1nnc(SCC(=O)N2c3ccccc3NC(=O)CC2C)s1 (stereo not given)	0	0	0	-	0	0	-	-
CCOC(=O)c1nc2sc3c(c2c(=O)[nH]1)CCCC3	0	0	0	0	0	0	-	-
C/C(=N/NC(=O)CN1CCN(Cc2ccccc2Cl)CC1)c1ccncc1	0	0	0	0	24	0	0	0
COC1=C/C(=C/c2c(N)n3nc(CC(=O)N4CCCC4)sc3nc2=O)C=CC1=O	0	0	0	0	24	0	126	0
Cc1ccc[n+](CC(=O)c2ccc(-c3ccccc3)cc2)c1	0	0	0	0	22	0	0	0
O=C(/C=C/c1ccc(Cl)cc1)NC(=S)Nc1ccc(NC(=O)c2ccco2)cc1	0	0	0	0	43	0	17	77
COc1ccc([C@@H]2CC=C(C(=O)O)[C@H](c3ccc(C)cc3)N2S(=O)(=O)c2ccccc2C)cc1	0	0	0	-	0	0	-	-
CC1CCN(c2ccc3c(c2)S(=O)(=O)c2cccc(C(=O)O)c2C3=O)CC1	0	0	0	-	32	0	48	0
Cc1cc[n+](C(C)C(=O)c2ccc(-c3ccccc3)cc2)cc1 (stereo not given)	0	0	0	0	21.1	0	0	77.2
CC(=O)Nc1ccc(N2C(=O)c3cccc4c(O)ccc(c34)C2=O)cc1	0	0	0	0	95	0	26	0
CCOc1ccc(/C=C/C(=O)Nc2ccc3[nH]c(=O)[nH]c3c2)cc1	0	0	0	0	0	0	-	-
CCOc1ccc2nc(NC(=O)Cn3cnc4c3c(=O)n(C)c(=O)n4C)sc2c1	0	0	0	0	19	0	0	0
CCCc1cc(=O)oc2cc(OCC(=O)N3C[C@H]4C[C@@H](C3)c3cccc(=O)n3C4)c(Cl)cc12	0	0	0	0	0	0	-	-
CCc1c(C#N)c(SCc2c(C)noc2C)nc2c1C(=O)CC(C)(C)C2	0	0	0	0	18	0	0	32
COC(=O)c1cc(NC(=O)c2ccc(-c3ccccc3)cc2)ccc1Cl	0	0	0	0	30.2	0	0	27.9
Clc1cc2cccnc2c2ccccc12	0	0	0	0	19	0	0	0
CCOC(=O)Nc1ccc(C(=O)/C=C/c2ccccc2)cc1	0	0	0	0	0	0	-	-
Cn1c(/C=C/c2ccccc2)nc2ccccc2c1=O	0	0	0	0	0	0	-	-
Cc1sc2nc(CSc3ncn[nH]3)[nH]c(=O)c2c1C	0	0	0	0	0	0	-	-
CCc1nnc(/N=C/c2c(O)n(-c3ccc(Cl)cn3)c(=O)c3ccccc23)s1	0	0	0	0	17	0	0	0
SMILES	HNF4A DNA FP	TbMetRS inhib	CSN deneddyl inh	TPT1 inh	IDE inh	IDE act	IDE inh confirm	HEK cytotox	others
Cc1c(C)c2ccc(OCC(=O)N3CCC[C@@H]3C(=O)O)c(C)c2oc1=O	0	0	0	0	17	0	0	0
Cc1cccc(N=Nc2c(C)c(C#N)c(O)[nH]c2=O)c1	0	0	0	0	0	0	-	-
COc1cccc(-c2c[nH]c(=O)[nH]c2=O)c1	0	0	0	0	0	0	-	-
CC[C@@]1(O)C(=O)OCc2c1cc1n(c2=O)Cc2cc3c(N)cccc3nc2-1	0	0	0	0	0	0	-	-
C#CCNC(=O)C[C@@H]1C[C@@]2(C(=O)OC)CC(C)(C)CC=C2N(Cc2ccccc2)C1=O	0	0	0	-	-	-	-	-
O=C(COC(=O)C1(c2ccc(F)cc2)CCCC1)NCc1ccco1	0	0	0	0	0	0	-	-
COc1ccc(OC)c2c1C(=O)c1ccccc1C2=O	-	-	-	0	0	-	-	-
CC(C)(C)c1ccc(C(=O)NCC(=O)N/N=C/c2cccs2)cc1	0	0	0	0	0	0	-	-
Cc1sc2ncnc(SCC(=O)NC(=O)c3cccn3C)c2c1C	0	0	0	0	19	0	0	0
N=c1ccn(CC(=O)c2ccc(-c3ccccc3)cc2)cc1	0	0	0	0	43	0	0	88
COc1ccc(NC(=O)Cc2ccc(C)c(C)c2)cc1S(=O)(=O)N1CCCCC1	0	0	0	-	0	0	-	-
CCCCOc1ccc(C(=O)Nc2cc(C)c(OCC(=O)N3CCOCC3)c(C)c2)cc1	0	0	0	0	39	0	0	25
CC(C)NC(=O)C(c1ccc(F)cc1)N(Cc1ccco1)C(=O)CCC(=O)Nc1ccccn1 (stereo not given)	0	0	0	0	0	0	-	-
O=S(=O)(NCc1cccnc1)c1ccccc1	0	0	0	0	0	0	-	-
Cc1[nH]nc(C(=O)NN=Cc2ccccc2Cl)c1N=NN(C)C	0	0	0	-	-	0	-	-
COc1cc(OC)cc(C(=O)NCC(=O)N2CC=C(c3ccccc3)CC2)c1	0	0	0	-	-	0	-	-
Cc1c(-n2cc(C(=O)c3cc(Cl)ccc3O)cc(C#N)c2=O)c(=O)n(-c2ccccc2)n1C	0	0	0	0	17	0	25	0
COc1ccc2[nH]c3nc(SC(C)C)nnc3c2c1	0	0	0	0	0	0	-	-
Cc1ccc(CCNC(=O)c2ccc(NC3=NC4CS(=O)(=O)CC4S3)cc2)cc1 (stereo not given)	0	0	0	0	0	0	-	-
